We go through 167 variants from the RNAGym collection of RNA variant scans (doi:10.1126/science.aae0568).

The labels stand for the following.
B1: tRNA (parent)
chain: GUUCCGUUGGCGUAAUGGUAACGCGUCUCCCUCCUAAGGAGAAGACUGCGGGUUCGAGUCCCGUACGGAACG

Variants at the floor of the assay were thinned out.

This data set covers variants of B1. Put plainly: yeast fitness relative to wild type (ratio to wild type); higher = fitter; tRNA-Arg(CCU), competitive growth, 37 C, YPD. The essentials:
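Genotype frequency changes were the basis for Darwinian fitness relative to wild type. The frequencies came from 100-nucleotide paired-end sequencing of gene amplicons from the start population and each end population of pooled yeast strains with tRNA-Arg(CCU) gene variants at the native locus. Competition ran in YPD at 37°C for 24 hours in six replicates, genotypes needed ≥ 100 starting reads, and estimates < 0.5 were set to 0.5.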
Take C46U C60A A70U: the yeast fitness is 0.585. The value for C46A C55U was 0.758; that for C46A C55A was 0.562; that for C46G C49A A69U was 0.549.

As to A45G U54G, the yeast fitness is 0.563. With C46G C60G the figure was 0.715; with A45C, 0.987; with A45U, 0.99. With A45G the figure was 0.991; with A45C C62G, 0.718; with A45C C62A, 0.622. The value for G44C U54A was 0.667; that for G44C U54C was 0.977; that for C46G U53C was 0.903. Turning to A45C G56C U64C, the yeast fitness stood at 0.555. With A45U G67C the figure was 0.738; with C46A G58U G68A, 0.932; with C46U C60G A65U, 0.557. With A45G C61A the figure was 0.635. With A45U G51A the figure was 0.919; with A45U G51C, 0.538. As for A45C U64C, the yeast fitness was found to be 0.941. The value for A45G U53G was 0.586. On to A45U G48A C55A A65C, for which the yeast fitness is ≤ 0.5. With C46U G51C A70U the figure was 0.557. The value for C46U G51C A70C was 0.504; that for A45C G50C G51C C55U G67C was ≤ 0.5; that for A45C G50A C60G A65G was ≤ 0.5. With A45C A70G the figure was 0.957; with A45U C49U A65U, 0.755. Consider A45C C46G G56C, for which the yeast fitness was found to be 0.563.

As to G44C G50C G52A U54G C61G, the yeast fitness was ≤ 0.5. Take C46A C61U A70C: the yeast fitness was determined as 0.861. With A45C G56A C62U the figure was 0.711.

As to A45G C61A A70G, the yeast fitness is 0.55. As for C46U A69G, the yeast fitness worked out at 0.894. The value for C46U C61G was 0.593; that for C46A C55G G67U was 0.699. With A45U C46G A70U the figure was ≤ 0.5; with C46A U53C, 0.865; with A45C A57C G68C, 0.517. The value for A45C C46A was 0.991; that for A45C C46G was 1.01; that for A45U C61G A65C was ≤ 0.5. For the variant C46U G52A, the yeast fitness amounted to 0.729.

As for C46U G52C, the yeast fitness was 0.614. Regarding A45U G67U A69G, the yeast fitness worked out at 0.536. With A45C U47C A57C G68C the figure was ≤ 0.5; with A45U C46G G52A, 0.578. The value for C46U G67A was 0.986. The value for C46U G67U was 0.869; that for A45C U47A U53C was ≤ 0.5; that for G44C G67A was 0.722. Take G44C G67U: the yeast fitness was found to be 0.855. Take C46A G56U A57G: the yeast fitness was determined as 0.665.

For the variant C46U G56A A70G, the yeast fitness was determined as 0.697. Turning to C46A C61G, the yeast fitness stood at 0.637. The value for C46A C61A was 0.758; that for G44C C62U G63A was ≤ 0.5; that for A45G C49G A65C was ≤ 0.5.

In the case of A45U C55U A69G, the yeast fitness was ≤ 0.5. With G44C C66A the figure was 0.688; with A45U G48A, 0.824. For C46G U54C C60A C62A, the yeast fitness is ≤ 0.5. With C46A C55G C66U A69C the figure was ≤ 0.5; with A45U A65U, 0.959. Take A45U A65G: the yeast fitness is 0.947. The value for C46G G50C G56A A57U was ≤ 0.5; that for A45G G58A A69U was 0.738; that for A45G G58C was 0.958. For the variant C46A U64C, the yeast fitness stood at 0.986. The value for A45G C66U was 0.952; that for A45G C55U was 0.704.

Consider A45G C55G, for which the yeast fitness was found to be 0.562. With C46U G51A C66U the figure was 0.778. With C46G G63C C66A the figure was ≤ 0.5; with C46A G63A, 0.949; with C46A G63U, 0.764. The value for A45C C55U G67C was ≤ 0.5; that for C46G C60U G68C was ≤ 0.5; that for A45G C62U C66A was ≤ 0.5. For the variant A45U C46U A57U, the yeast fitness turned out to be 0.539. With G44C C62U A69C the figure was 0.696; with A45G G50C, 0.637.

For the variant A45G G58A G63A, the yeast fitness was 0.727.

With C46A G58U, the yeast fitness came out at 0.907. The value for A45G G68A was 0.973; that for A45U C66U G68A was 0.665. The value for C46U C60G was 0.627; that for C46U C60A was 0.543. With C46U C60U the figure was 0.807; with C46U C49U C66U, 0.806. Consider A45G G56C, for which the yeast fitness was 0.604. In the case of A45C C61G, the yeast fitness turned out to be 0.591. The value for G44C G50A was 0.861; that for A45C G48A C62U was 0.606. On to A45U G48A G56A, for which the yeast fitness was 0.975. In the case of G44C U64G, the yeast fitness is 0.653. In the case of G44C U64C, the yeast fitness was 0.858.

A45U C46U U47C U64C: the yeast fitness was found to be 0.988.

A45C C55U G56A: the yeast fitness was 0.539.

With G44C G63A, the yeast fitness worked out at 0.83.

Regarding A45C C46U U64C, the yeast fitness amounted to 0.79. The value for G44C G56A was 0.795.

Take C46A C55A G63A: the yeast fitness came to 0.575. With A45C G58U the figure was 0.675. Take A45G C46A A69U: the yeast fitness is 0.768. The value for C46A G50A C60G G63C was ≤ 0.5; that for A45C C46U G67C was 0.584; that for A45G G63A was 0.747. The value for A45G G63U was 0.732. As to G44C C62A, the yeast fitness was determined as 0.738.

Turning to G44C C62G, the yeast fitness was 0.644. With G44C C62A C66U, the yeast fitness is ≤ 0.5. With C46G A57C A69C the figure was ≤ 0.5.

In the case of C46G C55U A57C C61G, the yeast fitness was ≤ 0.5.

For C46A C62A, the yeast fitness worked out at 0.805. The value for A45U C60G C66A was ≤ 0.5; that for C46A U54G was 0.544; that for C46A C60G C62U A69C was ≤ 0.5.

Consider A45C G50A C62U A69U, for which the yeast fitness was determined as 0.561.

As for C46G G50A C62A, the yeast fitness came to 0.603. For A45C C49U C55U, the yeast fitness turned out to be 0.596. The value for C46A G68C was 0.78. The value for C46A G68U was 0.824; that for A45U C55U A70C was 0.589. The value for A45C C55A was 0.562; that for A45C G63C C66U was ≤ 0.5; that for C46A A57U G68C was 0.543. Regarding A45U G58A, the yeast fitness was 0.907. Consider C46G C62G, for which the yeast fitness came out at 0.786. The value for C46G C62U was 0.982; that for C46G G68A was 0.825. Consider C46G G68U, for which the yeast fitness was 0.658. With C46G G68C, the yeast fitness was 0.795. The value for A45C G63C U64C was ≤ 0.5; that for G44C G52A U59C U64G was 0.553. The value for C46A G63C G67A was 0.614. The value for A45U C61G was 0.569; that for A45G C46U G50C was ≤ 0.5. Consider A45U G63C A65U, for which the yeast fitness came out at 0.727. Take A45U G63C A65G: the yeast fitness came to 0.647. For the variant C46G G58A U59G, the yeast fitness was ≤ 0.5. The value for C46A A57G C61U was 0.704; that for A45U C60U was 0.737; that for C46G A57U C66U was 0.608. The value for C46U was 0.986.

For C46A, the yeast fitness is 0.999. With C46G the figure was 0.99.

For the variant A45U C49U C61G, the yeast fitness was 0.582. For C46U G50A, the yeast fitness stood at 0.965.

With C46G U64A, the yeast fitness came to 0.889. A45C U54C C66U: the yeast fitness came to 0.606. The value for G44C U53C was 0.797. Regarding C46G C49U, the yeast fitness was found to be 0.981.

C46G C49A: the yeast fitness worked out at 0.7.

On to C46G C49G, for which the yeast fitness came out at 0.966. As for C46A G58C C66U, the yeast fitness was determined as 0.998. With C46U G68C the figure was 1.02. The value for C46U C62G was 0.969. C46U A65G: the yeast fitness is 0.877. With G44U C49G the figure was 0.654. With A45C U47A the figure was 0.934; with A45C U47C, 0.951. With A45C C66A the figure was 0.665; with A45C C66U, 0.786; with C46U G48A, 0.93.
